Screening data deposited in PubChem BioAssay by several laboratories.
CSN inh = blocks human CSN-mediated cullin deneddylation. Q92905. Purified CSN, SCF-Nedd8-OG deneddylation, fluorescence polarization. inhibition, % at 12.5 µM. 360,000 tested, 0.38% active. AID 651999;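 active = pattern-corrected inhibition above about 35%, with an unprinted fluorescence ratio check between 0.5 and 1.5, limit read from the data, passing the limit was not always enough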;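 note: 0% = enzyme with substrate and 100% = substrate without enzyme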
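test system = HEK293T-derived human Csn5 enzyme | amount = 0.24 nM Csn5 enzyme, final concentration | medium = Tris/NaCl/DTT buffer, pH 7.5 | schedule = 90 min reaction at room temperature | signal = FP | evaluation = inhibition of Csn5 cleavage, % | compound dosing = single dose of 12.5 µM compound with 0.25% DMSO | probe or stimulus = 10 nM SCFSkp2-Nedd8OG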
ATG4B inhibitor = ATG4B (human) cysteine protease inhibition; Q9Y4P1; ATG4B cleavage of LC3-PLA2, NBD-HPC fluorescence, 1 h; inhibition, % at 8.33 µM; 340,000 tested, 0.51% active; AID 504462; in the data active = inhibition above about 40%
TPT1 inh = inhibitors of Candida albicans tRNA 2'-phosphotransferase TPT1. recombinant caTPT1, FP RNA substrate dephosphorylation. inhibition, % at 5 µM. 300,000 tested, 0.81% active;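 active = inhibition above the mean of all tested compounds plus 3 SD, set per screening campaign, cut at about 24% in these data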;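 note: plate controls were DMSO alone for no effect and ferristatin control at 100 nM for full effect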
Rpn11 inh = blocks the human proteasome subunit Rpn11; AID 588493; human 26S proteasome, Ub4-pepOG fluorescence polarization; 20S core pre-blocked with epoxomicin; O00487; 360,000 tested, 0.59% active; inhibition, % at 20 µM;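 active = inhibition at 20 µM, scaled to each plate's controls, above about 33%, limit read from the data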
HNF4A DNA FP = change in binding of human HNF4 alpha to DNA | HNF4a-FITC DNA binding, fluorescence polarization, 1 h | activity change, % at 10 µM | 360,000 tested, 0.3% active | AID 1224865; in the data active = activity change above about 30%, passing the limit was not always enough
SENP1 inh = SENP1 (human) catalytic domain inhibition; recombinant SENP1 catalytic domain, CyPet-SUMO1-YPet FRET cleavage; inhibition, % at 10 µM; 360,000 tested, 0.21% active; AID 624204;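 active = inhibition at least 30% at 10 µM, raw YFP signal under a set limit, fluorescence ratio 0.5 to 1.5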;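 note: 0% = enzyme with DMSO and 100% = no enzyme wells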
Target sequence (Q9P0U3 419-644 limits assumed): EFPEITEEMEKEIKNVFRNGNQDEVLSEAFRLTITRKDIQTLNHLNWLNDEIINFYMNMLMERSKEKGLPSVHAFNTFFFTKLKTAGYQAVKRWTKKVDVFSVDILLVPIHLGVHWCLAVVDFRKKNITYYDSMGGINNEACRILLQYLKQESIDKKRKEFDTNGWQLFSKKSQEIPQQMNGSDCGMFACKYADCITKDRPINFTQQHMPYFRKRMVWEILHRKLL
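Compound: 10 µM single point, 0.5% DMSO; Test system: hSENP1 catalytic domain, recombinant; Timing: 50 min reaction at room temperature; Technique: FRET, CFP and YFP emission; Control set: no-enzyme wells low, DMSO-plus-enzyme wells high control.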
caTPT1 confirm = TPT1 (C. albicans) inhibition, confirmation; inhibition, % at 5 µM; recombinant caTPT1, fluorescence polarization, RNase T1 coupled; 2,400 tested, 74% active; AID 2149; shares compounds with TPT1 inh;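 active = inhibition above the primary screen limit, the mean inhibition of all tested compounds plus 3 SD, cut at about 25% in these data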
RNase T1 counter = counter-screen for TPT1 inhibitors: inhibitors of Aspergillus oryzae RNase T1; shares compounds with TPT1 inh; inhibition, % at 5 µM; RNase T1 cleavage, fluorescence polarization, 1536-well; 2,400 tested, 83% active; AID 2153;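 active = inhibition above the solvent-only control well mean plus 3 SD, limit set per screening run, cut at about 23% in these data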;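 note: plate controls were DMSO wells with enzyme for no effect and wells without RNase T1 for full effect; inhibitors block cleavage so intact labeled substrate keeps polarization high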
Target sequence (P00651 whole entry, looked up): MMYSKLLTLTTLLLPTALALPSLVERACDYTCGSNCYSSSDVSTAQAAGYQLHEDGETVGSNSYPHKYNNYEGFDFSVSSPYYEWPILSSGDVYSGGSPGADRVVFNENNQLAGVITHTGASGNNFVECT
Starred values were filed as active, the others as inactive; . = no result given; + = active, no number. Compounds with a hit are over-represented: about 2% of the library has one in this group of screens.

SMILES	CSN inh	ATG4B inhibitor	TPT1 inh	Rpn11 inh	HNF4A DNA FP	SENP1 inh	caTPT1 confirm	RNase T1 counter
COc1cccc(-c2ccc(SCC(=O)NCCc3ccccc3)nn2)c1	-5	-7	54*	-8	1	-4	3	6
O=C(CSc1cccc[n+]1[O-])Nc1cc(Cl)ccc1[N+](=O)[O-]	4	-4	.	-4	1	-1	.	.
CCOc1ccnc2c1c(=O)n(Cc1cc(OC)cc(OC)c1)c(=O)n2C	1	-1	1	3	0	-4	.	.
CCOC(=O)c1nc(-c2ccccc2)sc1C(C)=O	3	-8	0	-2	1	-2	.	.
Cc1ccc(NC(=O)CSc2nc(=O)n(CCCN3CCOCC3)c3c2CCCC3)c(C)c1	-5	3	66*	-5	1	-1	3	4
COc1cccc(/C=C(/C#N)c2ccc(F)cc2)c1OCc1cccc(C(=O)O)c1	8	5	0	0	-2	-2	.	.
O=C(O)CN1C(=O)/C(=C\c2cn(-c3ccccc3)nc2-c2ccccc2)SC1=S	0	3	1	-6	-2	-22	.	.
Nc1cc(C(F)(F)F)ccc1-n1cccc1	9	-5	0	10	1	8	.	.
Nc1ccc2c(c1)C/C(=C/c1ccco1)C2=O	56	-6	26*	-20	-37	-28	-3	10
CCCNC(=O)C1(C)CCCN(Cc2c(F)cccc2F)C1 (stereo not given)	1	.	.	-7	2	-3	.	.
Cc1ccc(Nc2nc(-c3ccccc3)c(CC(=O)O)s2)cc1	-5	-2	57*	18	0	-7	22	31*
O=C1N/C(=N\S(=O)(=O)Cc2ccccc2)S/C1=C/c1cc([N+](=O)[O-])ccc1O	21	6	68*	.	4	25	75*	80*
Cc1cc(=O)[nH]c(SCC(=O)c2ccccc2)c1C#N	4	-9	51*	21	6	-15	31*	45*
CCOC(=O)c1csc(CCNC(=O)c2ccccc2)n1	-6	.	.	-3	-1	2	.	.
CC1ON=C(c2ccc(F)cc2)NC1=O (stereo not given)	0	.	.	2	6	-1	.	.
O=C(/C=C/[C@H]1O[C@@H](n2ccc(=O)[nH]c2=O)[C@H](O)[C@@H]1O)NCCN1CCCCC1	4	.	.	-15	-3	5	.	.
COC(=O)c1sccc1NC(=O)c1ccc(C)cc1	-3	3	2	5	-2	2	.	.
CC1=NN(c2ccccc2)C(=O)/C1=C\c1cn(CCC#N)nc1-c1ccc(Cl)cc1	0	-5	5	2	35*	3	.	.
COc1ccc([C@H]2CC(=O)C[C@@H](CCn3cc(-c4nccn4C)nn3)O2)cc1	-2	.	.	.	3	2	.	.
CSc1c(CC(=O)Nc2ccccc2C(F)(F)F)n(Cc2ccccc2)c2ccccc12	-1	1	1	-7	-2	0	.	.
COc1cc(/C=C2\COC/C(=C\c3cc(OC)c(OC)c(OC)c3)C2=O)cc(OC)c1OC	20	3	.	0	2	3	.	.
CS(=O)(=O)c1ccc2c(c1)sc1nc(=O)c(/C=C3/C=CC(=O)C(O)=C3)c(N)n12	185	3	45*	.	27	-32	98*	104*
CC(C)C(=O)Nc1nnc(SCC(=O)NCc2cccs2)s1	-4	0	32*	5	-4	4	1	2
NNc1nc2c(-c3ccc(F)cc3)nnn2c2ccccc12	18	-6	29*	.	25	-31	81*	91*
O=S(=O)(Nc1ccccc1N1CCOCC1)c1c(F)cc(F)cc1Br	2	-5	.	5	-5	1	.	.
SMILES	CSN inh	ATG4B inhibitor	TPT1 inh	Rpn11 inh	HNF4A DNA FP	SENP1 inh	caTPT1 confirm	RNase T1 counter
O=C(Nc1ccc(S(=O)(=O)N2CCCCC2)cc1)c1ccc(Cl)nc1	6	-50	.	-7	0	-2	.	.
Cc1nnc(N2CCC(C(=O)N3CCCCC3)CC2)c2nn(-c3ccc(Cl)cc3)c(C)c12	3	53*	0	-4	6	2	.	.
COc1ccc2c(c1)CCC(=O)[C@H](O)C[C@H](c1ccccc1)OC2=O	-4	.	.	.	1	0	.	.
CCCN1C(=O)S/C(=C\c2ccc(N3CCOCC3)o2)C1=O	-15	-29	+	.	127	-29	188*	169*
Cc1sc2nc(COC(=O)c3cccc(S(=O)(=O)N(C)c4ccccc4)c3)[nH]c(=O)c2c1C	20	-8	52*	.	20	-47	45*	55*
O=C(O)CC/C(=N\NC(=O)c1ccccc1)c1cccs1	8	-4	-5	2	1	-28	.	.
Cc1ccc(S(=O)(=O)NNc2nnc(C)c(=O)[nH]2)cc1	6	0	51*	1	-8	1	3	6
CCN(CC)c1ccc(C=C2C(=O)OC(C)(C(C)(C)C)OC2=O)cc1 (stereo not given)	19	-1	78*	.	5	-4	162*	152*
COc1ccc(CNC(=O)/C=C/c2cc([N+](=O)[O-])ccc2OC(F)F)cc1OC	4	-11	37*	-1	-1	1	7	8
Cc1ccc(NC(=O)/C(C#N)=C/c2cn(CC(=O)NCc3ccco3)c3ccccc23)cc1C	9	-2	29*	.	27	-34	67*	80*
COc1ccc(NC(=O)Nc2c(C)noc2-c2ccccc2)cc1	6	-11	42*	0	-1	-1	6	11
Cc1sc2nc(CSc3nc4ccccc4s3)[nH]c(=O)c2c1C	.	.	42*	.	.	.	52*	64*
CCOc1ncccc1C(=O)N1CCN(c2ccc(C(F)(F)F)cn2)CC1	-16	-6	-1	-17	91*	1	.	.
O=C(O)CCCC(=O)OCc1c(-c2ccccc2)ncc2ccccc12	-1	-6	.	0	-1	-8	.	.
